Measured values taken from ChEMBL document CHEMBL1125826, “Synthesis and biological activity of 5-amino- and 5-hydroxyquinolones, and the overwhelming influence of the remote N1-substituent in determining the structure-activity relationship” (1991).
≈ marks a conversion by molar mass, not a printed value.

What was measured:
Assay type in all cases: functional
Bacteria [1] = experiment: Antibacterial activity was determined against gram negative organism, Providencia rettgeri. M1771; conditions: Bacteria; read-out: MIC
How it was run: (§1)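 MIC (µg/mL) by standard microtitration against a panel of 10 Gram-positive and Gram-negative organisms; values averaged from multiple experiments.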

Bacteria [2] = experiment: MIC ratio measured as the mean MICs of gram-positive bacteria
How it was run: (§2)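 Geometric mean of the microtitration MICs (µg/mL) over the Gram-negative organisms, and separately over the Gram-positive organisms, of the 10-strain panel; individual MICs averaged from multiple experiments.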

Staphylococcus aureus [3] = experiment: Antibacterial activity was determined against gram positive organism, Staphylococcus aureus UC76; how it was run: as §1
Enterobacter cloacae = experiment: Antibacterial activity was determined against gram negative organism, Enterobacter cloacae MA2646; conditions: Enterobacter cloacae; read-out: MIC
Staphylococcus aureus [4] = experiment: Antibacterial activity was determined against gram positive organism, Staphylococcus aureus H228; conditions: Staphylococcus aureus; read-out: MIC; how it was run: as §1
Enterococcus faecalis = experiment: Antibacterial activity was determined against gram positive organism, Streptococcus faecalis MGH-2; conditions: Enterococcus faecalis; read-out: MIC; how it was run: as §1
Klebsiella pneumoniae = experiment: Antibacterial activity was determined against gram negative organism, Klebsiella pneumoniae MGH-2; conditions: Klebsiella pneumoniae; read-out: MIC; how it was run: as §1
Escherichia coli = experiment: Antibacterial activity was determined against gram negative organism, Escherichia coli vogel; conditions: Escherichia coli; read-out: MIC; how it was run: as §1
Pseudomonas aeruginosa = experiment: Antibacterial activity was determined against gram negative organism, Pseudomonas aeruginosa UI-18; conditions: Pseudomonas aeruginosa; read-out: MIC; how it was run: as §1
[5] = target: DNA gyrase (Escherichia coli) (UniProt P0AES6+P0AES4); experiment: Minimum inhibitory concentration against Escherichia coli DNA-gyrase in supercoiling assay
Streptococcus pyogenes = experiment: Antibacterial activity was determined against gram positive organism, Streptococcus pyogenes C203; conditions: Streptococcus pyogenes; read-out: MIC; how it was run: as §1
Bacteria [6] = experiment: MIC ratio measured as the mean MICs of gram-negative bacteria; how it was run: as §2
Streptococcus pneumoniae = experiment: Antibacterial activity was determined against gram positive organism, Streptococcus pneumoniae SV-1; conditions: Streptococcus pneumoniae; read-out: MIC; how it was run: as §1
[7] = Staphylococcus aureus, read-out: MIC

Structure (SMILES) | MIC (Bacteria [1]) | Geometric mean MIC over Gram-positive bacteria (µg/mL) (Bacteria [2]) | MIC (Staphylococcus aureus [3]; [7]) | MIC (Enterobacter cloacae) | MIC (Staphylococcus aureus [4]) | MIC (Enterococcus faecalis) | MIC (Klebsiella pneumoniae) | MIC (Escherichia coli) | MIC (Pseudomonas aeruginosa) | MIC [5] | MIC (Streptococcus pyogenes) | Geometric mean MIC over Gram-negative bacteria (µg/mL) (Bacteria [6]) | MIC (Streptococcus pneumoniae) | MIC (Staphylococcus aureus [3])
CCNCC1CCN(c2c(F)c(N)c3c(=O)c(C(=O)O)cn(CC)c3c2F)C1 (stereo not drawn) | 1.6 µg/mL (≈ 4.06 µM) | 0.17 | 0.1 µg/mL (≈ 0.254 µM) | 0.4 µg/mL (≈ 1.01 µM) | 0.2 µg/mL (≈ 0.507 µM) | 0.2 µg/mL (≈ 0.507 µM) | 1.6 µg/mL (≈ 4.06 µM) | 0.2 µg/mL (≈ 0.507 µM) | 6.3 µg/mL (≈ 16 µM) | 3.8 µg/mL (≈ 9.63 µM) | 0.2 µg/mL (≈ 0.507 µM) | 1.05 | 0.2 µg/mL (≈ 0.507 µM) | –
CCn1cc(C(=O)O)c(=O)c2cc(F)c(N3CCC(N)C3)cc21 (stereo not drawn) | 0.2 µg/mL (≈ 0.626 µM) | 0.4 | – | 0.1 µg/mL (≈ 0.313 µM) | 0.8 µg/mL (≈ 2.51 µM) | 0.8 µg/mL (≈ 2.51 µM) | 0.2 µg/mL (≈ 0.626 µM) | 0.1 µg/mL (≈ 0.313 µM) | 0.8 µg/mL (≈ 2.51 µM) | 2.5 µg/mL (≈ 7.83 µM) | 0.4 µg/mL (≈ 1.25 µM) | 0.13 | 0.4 µg/mL (≈ 1.25 µM) | 0.1 µg/mL (≈ 0.313 µM)
CCn1cc(C(=O)O)c(=O)c2cc(F)c(N3CCNC(C)C3)c(Cl)c21 (stereo not drawn) | 0.8 µg/mL (≈ 2.18 µM) | 1.8 | – | 0.2 µg/mL (≈ 0.544 µM) | 1.6 µg/mL (≈ 4.35 µM) | 3.1 µg/mL (≈ 8.43 µM) | 0.4 µg/mL (≈ 1.09 µM) | 0.2 µg/mL (≈ 0.544 µM) | 6.3 µg/mL (≈ 17.1 µM) | 5 µg/mL (≈ 13.6 µM) | 3.1 µg/mL (≈ 8.43 µM) | 0.6 | 3.1 µg/mL (≈ 8.43 µM) | 0.4 µg/mL (≈ 1.09 µM)
CC1CN(c2cc3c(cc2F)c(=O)c(C(=O)O)cn3-c2ccc(F)cc2F)CCN1 (stereo not drawn) [TEMAFLOXACIN] | 0.2 µg/mL (≈ 0.479 µM) | 0.087 | – | 0.05 µg/mL (≈ 0.12 µM) | 0.1 µg/mL (≈ 0.24 µM) | 0.2 µg/mL (≈ 0.479 µM) | 0.1 µg/mL (≈ 0.24 µM) | 0.05 µg/mL (≈ 0.12 µM) | 1.6 µg/mL (≈ 3.83 µM) | 0.75 µg/mL (≈ 1.8 µM) | 0.1 µg/mL (≈ 0.24 µM) | 0.15 | 0.1 µg/mL (≈ 0.24 µM) | 0.025 µg/mL (≈ 0.0599 µM)
CCn1cc(C(=O)O)c(=O)c2c(O)c(F)c(N3CC(C)NC(C)C3)c(F)c21 (stereo not drawn) | 6.3 µg/mL (≈ 16.5 µM) | 16.49 | 3.1 µg/mL (≈ 8.13 µM) | 0.8 µg/mL (≈ 2.1 µM) | 6.3 µg/mL (≈ 16.5 µM) | 25 µg/mL (≈ 65.6 µM) | 1.6 µg/mL (≈ 4.2 µM) | 0.8 µg/mL (≈ 2.1 µM) | 12.5 µg/mL (≈ 32.8 µM) | 5 µg/mL (≈ 13.1 µM) | 50 µg/mL (≈ 131 µM) | 2.41 | 50 µg/mL (≈ 131 µM) | –
CCn1cc(C(=O)O)c(=O)c2cc(F)c(N3CC(C)NC(C)C3)cc21 (stereo not drawn) | 0.8 µg/mL (≈ 2.3 µM) | 1.21 | – | 0.2 µg/mL (≈ 0.576 µM) | 1.6 µg/mL (≈ 4.61 µM) | 1.6 µg/mL (≈ 4.61 µM) | 0.4 µg/mL (≈ 1.15 µM) | 0.2 µg/mL (≈ 0.576 µM) | 6.3 µg/mL (≈ 18.1 µM) | 2.5 µg/mL (≈ 7.2 µM) | 1.6 µg/mL (≈ 4.61 µM) | 0.6 | 1.6 µg/mL (≈ 4.61 µM) | 0.4 µg/mL (≈ 1.15 µM)
CCNCC1CCN(c2c(F)cc3c(=O)c(C(=O)O)cn(CC)c3c2Cl)C1 (stereo not drawn) | 0.8 µg/mL (≈ 2.02 µM) | 0.057 | – | 0.2 µg/mL (≈ 0.505 µM) | 0.1 µg/mL (≈ 0.253 µM) | 0.1 µg/mL (≈ 0.253 µM) | 0.4 µg/mL (≈ 1.01 µM) | 0.2 µg/mL (≈ 0.505 µM) | 12.5 µg/mL (≈ 31.6 µM) | 2.5 µg/mL (≈ 6.32 µM) | 0.05 µg/mL (≈ 0.126 µM) | 0.69 | 0.05 µg/mL (≈ 0.126 µM) | 0.025 µg/mL (≈ 0.0632 µM)
CCn1cc(C(=O)O)c(=O)c2cc(F)c(N3CCNC(C)C3)cc21 (stereo not drawn) | 0.2 µg/mL (≈ 0.6 µM) | 1.05 | – | 0.1 µg/mL (≈ 0.3 µM) | 1.6 µg/mL (≈ 4.8 µM) | 1.6 µg/mL (≈ 4.8 µM) | 0.2 µg/mL (≈ 0.6 µM) | 0.1 µg/mL (≈ 0.3 µM) | 1.6 µg/mL (≈ 4.8 µM) | 2.5 µg/mL (≈ 7.5 µM) | 1.6 µg/mL (≈ 4.8 µM) | 0.23 | 1.6 µg/mL (≈ 4.8 µM) | 0.2 µg/mL (≈ 0.6 µM)
CCn1cc(C(=O)O)c(=O)c2cc(F)c(N3CCNCC3)c(Cl)c21 | 0.4 µg/mL (≈ 1.13 µM) | 1.19 | – | 0.1 µg/mL (≈ 0.283 µM) | 0.4 µg/mL (≈ 1.13 µM) | 3.1 µg/mL (≈ 8.76 µM) | 0.2 µg/mL (≈ 0.565 µM) | 0.1 µg/mL (≈ 0.283 µM) | 3.1 µg/mL (≈ 8.76 µM) | 2.5 µg/mL (≈ 7.07 µM) | 3.1 µg/mL (≈ 8.76 µM) | 0.3 | 3.1 µg/mL (≈ 8.76 µM) | 0.2 µg/mL (≈ 0.565 µM)
CCNCC1CCN(c2c(F)c(O)c3c(=O)c(C(=O)O)cn(CC)c3c2F)C1 (stereo not drawn) | 3.1 µg/mL (≈ 7.84 µM) | 0.2 | 0.05 µg/mL (≈ 0.126 µM) | 0.4 µg/mL (≈ 1.01 µM) | 0.4 µg/mL (≈ 1.01 µM) | 0.4 µg/mL (≈ 1.01 µM) | 0.8 µg/mL (≈ 2.02 µM) | 0.4 µg/mL (≈ 1.01 µM) | 12.5 µg/mL (≈ 31.6 µM) | 2.5 µg/mL (≈ 6.32 µM) | 0.2 µg/mL (≈ 0.506 µM) | 1.38 | 0.2 µg/mL (≈ 0.506 µM) | –
CCn1cc(C(=O)O)c(=O)c2cc(F)c(N3CC(C)NC(C)C3)c(Cl)c21 (stereo not drawn) | 6.3 µg/mL (≈ 16.5 µM) | 6.27 | – | 3.1 µg/mL (≈ 8.12 µM) | 3.1 µg/mL (≈ 8.12 µM) | 12.5 µg/mL (≈ 32.7 µM) | 3.1 µg/mL (≈ 8.12 µM) | 1.6 µg/mL (≈ 4.19 µM) | 12.5 µg/mL (≈ 32.7 µM) | 5 µg/mL (≈ 13.1 µM) | 12.5 µg/mL (≈ 32.7 µM) | 4.14 | 12.5 µg/mL (≈ 32.7 µM) | 1.6 µg/mL (≈ 4.19 µM)
